Experimental data published in PubChem BioAssay AID493047 (Johns Hopkins Ion Channel Center, 2011).
The source made the active and inactive calls.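 Rule for the calls: active = a rise or drop in KCNQ3 potassium channel activity at some tested dose, with a dose-response curve obtained; inactive = no effect at any dose, or no curve.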

Biological target: Potassium voltage-gated channel subfamily KQT member 3 (Rattus norvegicus) (UniProt O88944)
Test: rat KCNQ3 activity selectivity test – cell-based, thallium flux, CHO-K1 transient KCNQ3, selectivity assay for KCNQ2 activator project, dose response (AID 493047)
Conditions: CHO-K1 transient KCNQ3, FluxOR thallium flux fluorescence; series mostly up to 30 µM; potentiation: at the top concentration
Method in brief: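 Test system: transiently transfected CHO-K1 cells / Control set: vehicle / Incubation: FluxOR dye loading 90 min, compound exposure 20 min, both RT, dark / Detection: FluxOR thallium-flux fluorescence / Reagent: depolarizing K2SO4 plus Tl2SO4 stimulus, 5x stock 12.5 mM each / Read-out: % change of flux ratio relative to vehicle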

Chain of Potassium voltage-gated channel subfamily KQT member 3 (Rattus norvegicus) (O88944 whole entry, looked up): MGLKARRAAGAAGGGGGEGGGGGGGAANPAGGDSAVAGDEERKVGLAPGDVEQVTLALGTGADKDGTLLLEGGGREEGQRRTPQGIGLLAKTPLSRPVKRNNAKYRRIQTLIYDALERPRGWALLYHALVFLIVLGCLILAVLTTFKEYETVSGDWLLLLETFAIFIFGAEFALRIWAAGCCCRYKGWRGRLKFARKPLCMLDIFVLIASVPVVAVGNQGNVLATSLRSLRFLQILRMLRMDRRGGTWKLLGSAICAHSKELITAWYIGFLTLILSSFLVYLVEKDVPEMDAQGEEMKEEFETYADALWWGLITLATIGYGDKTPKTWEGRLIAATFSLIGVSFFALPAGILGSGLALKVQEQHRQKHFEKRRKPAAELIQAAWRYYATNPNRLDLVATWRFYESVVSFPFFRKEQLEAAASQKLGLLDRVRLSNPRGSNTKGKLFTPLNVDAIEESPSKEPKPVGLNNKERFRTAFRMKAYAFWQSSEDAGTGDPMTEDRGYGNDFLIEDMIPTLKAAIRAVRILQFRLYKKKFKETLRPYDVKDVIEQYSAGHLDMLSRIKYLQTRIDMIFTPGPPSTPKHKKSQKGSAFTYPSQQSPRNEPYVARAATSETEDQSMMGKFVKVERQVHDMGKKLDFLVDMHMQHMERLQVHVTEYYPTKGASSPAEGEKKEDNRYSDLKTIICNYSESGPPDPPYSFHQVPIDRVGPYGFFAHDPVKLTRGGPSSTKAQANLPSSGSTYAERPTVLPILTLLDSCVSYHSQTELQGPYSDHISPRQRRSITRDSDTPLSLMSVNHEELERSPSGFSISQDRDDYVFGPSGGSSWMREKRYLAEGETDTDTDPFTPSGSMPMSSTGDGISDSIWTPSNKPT

potentiation, inactive:
CCCCC(=O)Nc1c(C)cc(C)cc1Cl -1.46, Cc1cc(C)c(NC(=O)CC(C)(C)C)c(Cl)c1 -1.12, Cc1cccc(C)c1NC(=O)C1CC2CCC1C2 (stereo not given) -13.8, Cc1cc(C)c(NC(=O)C2CC3CCC2C3)c(C)c1 (stereo not given) -9.88, Cc1ccc(C)c(NC(=O)C2CC3CCC2C3)c1 (stereo not given) -10
